In data set [1] the target is Anthrax toxin receptor 2 (Homo sapiens, UniProt P58335, C175A/R40C). As to the kind of experiment: Inhibition of CMG2 (40 to 217) C175A and R40C double mutant (unknown origin) interaction to full length PA E733C mutant expressed in Escherichia coli by FRET assay.
A short description of data set [2]: Cmax in C57BL/6J mouse at 20 mg/kg, ip after 6 to 24 hrs. Particulars: in vivo. It counts as ADME, organism-based. Also noted: dose 20 mg/kg, route intraperitoneal.
For data set [3], the system named is Mus musculus. In words: Toxicity in C57BL/6J mouse assessed as weight loss at 20 mg/kg, po or 10 mg/kg, ip measured on day 5. It counts as organism-based. Particulars: in vivo.
Data set [4] deals with Mus musculus. As to the kind of experiment: Toxicity in C57BL/6J mouse assessed as hunched posture at 20 mg/kg, po or 10 mg/kg, ip measured on day 5. It is filed as organism-based. The settings on record: in vivo.
The nature of data set [5]: Antiangiogenic activity in HMVEC assessed as inhibition of endothelial cell migration after 4 hrs by stereomicroscopic analysis. It counts as functional, cell-based. The settings on record: Homo sapiens. An outline of the steps:
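HMVEC-d (EGM-2, used before passage 7) resuspended in EBM with 0.1% BSA, 20,000 cells on fibronectin-coated 8.0 μm-pore polycarbonate transwells; migration toward full (5%) serum media ± compound for 4 h. Non-migrated cells swabbed off, membranes fixed and Diff-Quick stained. Data normalized to untreated control; two independent experiments, n=3 each; IC50 from binding isotherm fit.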

The nature of data set [6]: Cytotoxicity against HMVEC at 1 to 30 uM after 24 to 72 hrs by fluorescence assay. Particulars: human. An outline of the steps:
(§1)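 HMVEC-d (EGM-2, before passage 7) seeded at 2000 cells/well, medium swapped after attachment for EGM-2 ± compound; grown 1 or 3 days, then quantified by Cyquant fluorescence. Fold-proliferation = experimental readout / day-0 ethanol-fixed wells; normalized to untreated wells. Four independent experiments, n=4 wells each; t-test with Bonferroni correction.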

Data set [7] is described as follows: Cytostatic toxicity against HMVEC at 1 to 30 uM after 24 to 72 hrs by fluorescence assay. Particulars: human. An outline of the steps:
as §1

Data set [8] has as its system Mus musculus. As to the kind of experiment: Toxicity in C57BL/6J mouse assessed as behavioral abnormalities at 20 mg/kg, po or 10 mg/kg, ip measured on day 5. It is filed as organism-based. The settings on record: in vivo.
Data set [9] concerns Mus musculus. In words: Antiangiogenic activity in C57BL/6J mouse assessed as bFGF-induced angiogenesis at 20 mg/kg, po or 10 mg/kg, ip measured on day 5 by corneal micropocket assay. It is filed as functional, organism-based. The settings on record: Cornea. The procedure, abridged: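 bFGF pellet (80 ng) implanted in cornea; groups of five mice dosed daily from implantation day, either 20 mg/kg by oral gavage in 5% ethanol or 10 mg/kg/day IP in 2.5% DMSO/5% Cremaphor EL/5% Tween-80/7.5% N-methyl-2-pyrrolidone/0.9% NaCl; vehicle-only controls. Vascular response area measured by slit lamp on postoperative day 5, typically 10 eyes per group.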

Activity calls are given as the source filed them. The rule behind the calls is not given here.

Here are results for 16 compounds from ChEMBL document CHEMBL2321858, “1,2,3,4,6-Penta-O-galloyl-β-D-glucopyranose inhibits angiogenesis via inhibition of capillary morphogenesis gene 2” (J Med Chem, 2013).

Chain of Anthrax toxin receptor 2 (P58335 34-489 R40C/C175A limits assumed): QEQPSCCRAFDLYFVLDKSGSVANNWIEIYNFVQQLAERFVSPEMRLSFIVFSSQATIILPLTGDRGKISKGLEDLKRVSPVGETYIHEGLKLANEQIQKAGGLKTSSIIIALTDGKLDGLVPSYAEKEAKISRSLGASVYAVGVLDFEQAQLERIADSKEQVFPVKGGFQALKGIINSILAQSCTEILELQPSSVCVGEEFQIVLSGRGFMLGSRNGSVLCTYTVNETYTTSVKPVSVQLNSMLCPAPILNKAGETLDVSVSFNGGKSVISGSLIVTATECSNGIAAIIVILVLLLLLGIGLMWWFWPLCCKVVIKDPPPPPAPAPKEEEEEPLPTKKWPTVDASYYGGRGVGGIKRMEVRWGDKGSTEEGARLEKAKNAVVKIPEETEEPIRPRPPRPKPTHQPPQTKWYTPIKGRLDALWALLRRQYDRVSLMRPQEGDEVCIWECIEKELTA

The compound `COc1cc(/C=C/C(=O)CC(=O)/C=C/c2ccc(O)c(OC)c2)ccc1O` [CURCUMIN] came in with an IC50 in [1] of more than 300 µM.

In turn, `Oc1cc(O)c2c(c1)O[C@H](c1ccc(O)c(O)c1)[C@H](O)C2` [(-)-EPICATECHIN] showed a concentration for half-maximal inhibition (IC50) in data set [1] of more than 300 µM.

For `O=C(O)c1ccc(O)c(O)c1` [PROTOCATECHUIC ACID], the IC50 in [1] was more than 300 µM.

With `O=C(OC[C@H]1O[C@@H](OC(=O)c2cc(O)c(O)c(O)c2)[C@H](OC(=O)c2cc(O)c(O)c(O)c2)[C@@H](OC(=O)c2cc(O)c(O)c(O)c2)[C@@H]1OC(=O)c1cc(O)c(O)c(O)c1)c1cc(O)c(O)c(O)c1` [PENTAGALLOYL GLUCOSE], the figures for the IC50 in data set [1] and in [5] were 0.3 µM and 0.82 µM, respectively. This compound yielded a Cmax in data set [2] of less than 1000 nM. For the same compound, the Activity entry in data set [3], in data set [4], in data set [6], in data set [7] and in [8] was “Non-toxic” throughout. Further, in data set [9], the inhibition result is “Active”.

As for `COC(=O)c1cc(O)c(O)c(O)c1` [GALLIC ACID METHYL ESTER], the concentration for half-maximal inhibition (IC50) in data set [1] is more than 300 µM.

Compound `O=C(O)/C=C/c1ccc(O)c(O)c1` [CAFFEIC ACID] returned an IC50 in data set [1] of more than 300 µM.

`O=C(O)CCc1ccc(O)c(O)c1` [DIHYDROCAFFEIC ACID] came in with a concentration for half-maximal inhibition (IC50) in data set [1] of more than 300 µM.

As for `O=C(OC[C@H]1O[C@@H](OC(=O)c2cc(O)c(O)c(OC(=O)c3cc(O)c(O)c(O)c3)c2)[C@H](OC(=O)c2cc(O)c(O)c(OC(=O)c3cc(O)c(O)c(O)c3)c2)[C@@H](OC(=O)c2cc(O)c(O)c(OC(=O)c3cc(O)c(O)c(O)c3)c2)[C@@H]1OC(=O)c1cc(O)c(O)c(OC(=O)c2cc(O)c(O)c(O)c2)c1)c1cc(O)c(O)c(OC(=O)c2cc(O)c(O)c(O)c2)c1` [TANNIC ACID], the concentration for half-maximal inhibition (IC50) in data set [1] is more than 300 µM.

For `O=c1c(O)c(-c2ccc(O)c(O)c2)oc2cc(O)cc(O)c12` [QUERCETIN], the IC50 in data set [1] was more than 300 µM.

As to `Oc1cc(O)c2c(c1)O[C@H](c1cc(O)c(O)c(O)c1)[C@H](O)C2` [EPIGALLOCATECHIN], the half-maximal inhibitory concentration (IC50) in [1] is more than 300 µM.

As for `O=c1c(O)c(-c2cc(O)c(O)c(O)c2)oc2cc(O)cc(O)c12` [MYRICETIN], the IC50 in [1] was more than 300 µM.

Compound `COC(=O)c1ccc(O)c(O)c1` [METHYL PROTOCATECHUATE] gave a concentration for half-maximal inhibition (IC50) in data set [1] of more than 300 µM.

For the compound `O=C(O)c1cc(O)c(O)c(O)c1` [GALLIC ACID], the 50% inhibitory concentration (IC50) in data set [1] was more than 300 µM.

The compound `NCCc1ccc(O)c(O)c1` [DOPAMINE] showed an IC50 in data set [1] of more than 300 µM.

`CCCOC(=O)c1cc(O)c(O)c(O)c1` [PROPYL GALLATE]: in [1], the IC50 was more than 300 µM.

In data set [1], `COc1cc(C(=O)O)ccc1O` [VANILLIC ACID] gave a half-maximal inhibitory concentration (IC50) of more than 300 µM.
